Measurements from PubChem BioAssay AID638 (SRMLSC, 2007).

Tested on: E. coli BW25113 wild type growth inhibition, OD615
Experiment: growth inhibition of wild-type E. coli, dose response, BW25113 wild type, OD615 (AID 638)
In short: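 Assay system: E. coli BW25113 wild type. Doses: compound concentration series. Timing: 20 h compound exposure, 37 °C. Technique: OD615 absorbance. Medium: LB broth containing kanamycin at 50 µg/mL. Benchmarks: chloramphenicol at 30 µM final as inhibition control. Measure: IC50 from 4-parameter logistic, bounds fixed 0–100%.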

Row | SMILES | IC50
1 | CCSc1nnc(NC(=O)c2ccccn2)s1 | 92.8 µM
2 | O=c1ccsn1Cc1ccccc1 | 23.6 µM
3 | CO[C@@]1(NC(=O)Cc2cccs2)C(=O)N2C(C(=O)O)=C(COC(N)=O)CS[C@@H]21 | 7.91 µM
4 | COc1cccc(C(=O)Nc2nnc(-c3cccs3)o2)c1 | 79.6 µM
5 | O=C(Nc1nnc(-c2ccccc2)o1)c1ccc(Cl)cc1 | 102 µM
6 | C=CCNc1ncnc2c1[nH]c1ccc(C)cc12 | 35.4 µM
7 | CCn1cc(C(=O)Nc2nncs2)c(=O)c2cc(F)c(N3CCN(C(=O)c4ccco4)CC3)cc21 | 75.6 µM
8 | CCCCOc1ccc(NC2=NC3(CCCCC3)N=C(N)N2)cc1 | 89 µM
9 | CC(=O)c1c(C)n([O-])c2ccccc2[n+]1=O | 19.5 µM
10 | CCn1cc(C(=O)O)c(=O)c2cc(F)c(N3CCN(C(=O)Nc4ccccc4)CC3)cc21 | 2.28 µM
11 | COc1cc(Cc2cnc(N)nc2N)cc(OC)c1OC | 0.688 µM
12 | CC(=O)OCC1=C(C(=O)O)N2C(=O)[C@@H](NC(=O)Cc3cccs3)[C@H]2SC1 | 10.6 µM
13 | CCn1cc(C(=O)NCc2ccc3c(c2)OCO3)c(=O)c2cc(F)c(N3CCN(C)CC3)cc21 | 28.2 µM
14 | CN(C)[C@@H]1C(=O)C(C(N)=O)=C(O)[C@@]2(O)C(=O)C3=C(O)c4c(O)ccc(Cl)c4[C@@H](O)[C@H]3C[C@@H]12 | 0.609 µM
15 | O=S1(=O)Nc2c(ccc3cccnc23)-c2ccccc21 | 26.8 µM
16 | NC1C2CN(c3nc4c(cc3F)c(=O)c(C(=O)O)cn4-c3ccc(F)cc3F)CC12 (centres undefined) | < 0.195 µM
17 | N#Cc1ccc(NC(=O)Nc2ccc(Cl)cc2)cc1 | 49.2 µM
18 | Oc1c(CN2CCCCC2)cc(Br)c2cccnc12 | 61.3 µM
19 | CN1CCN(c2c(F)cc3c(=O)c(C(=O)O)cn4c3c2SCC4)CC1 | 1.1 µM
20 | Cc1ccsc1C(=O)Nc1nnc(-c2ccco2)o1 | 60.3 µM
21 | O=C(Nc1cccc(Cl)c1)Nc1nccs1 | 96.1 µM
22 | COc1c(N2CCNC(C)C2)c(F)cc2c(=O)c(C(=O)O)cn(C3CC3)c12 (centres undefined) | < 0.195 µM
23 | c1ccc(-c2cccc(-c3ccccn3)n2)nc1 | 66.8 µM
24 | CCC(=O)N1CCN(c2cc3c(cc2F)c(=O)c(C(=O)O)cn3CC)CC1 | 3.16 µM
